Assay results gathered from unrelated publications.
Target: Ephrin type-B receptor 2 (EPHB2, Homo sapiens, UniProt P29323)
One construct used (P29323 19-1055): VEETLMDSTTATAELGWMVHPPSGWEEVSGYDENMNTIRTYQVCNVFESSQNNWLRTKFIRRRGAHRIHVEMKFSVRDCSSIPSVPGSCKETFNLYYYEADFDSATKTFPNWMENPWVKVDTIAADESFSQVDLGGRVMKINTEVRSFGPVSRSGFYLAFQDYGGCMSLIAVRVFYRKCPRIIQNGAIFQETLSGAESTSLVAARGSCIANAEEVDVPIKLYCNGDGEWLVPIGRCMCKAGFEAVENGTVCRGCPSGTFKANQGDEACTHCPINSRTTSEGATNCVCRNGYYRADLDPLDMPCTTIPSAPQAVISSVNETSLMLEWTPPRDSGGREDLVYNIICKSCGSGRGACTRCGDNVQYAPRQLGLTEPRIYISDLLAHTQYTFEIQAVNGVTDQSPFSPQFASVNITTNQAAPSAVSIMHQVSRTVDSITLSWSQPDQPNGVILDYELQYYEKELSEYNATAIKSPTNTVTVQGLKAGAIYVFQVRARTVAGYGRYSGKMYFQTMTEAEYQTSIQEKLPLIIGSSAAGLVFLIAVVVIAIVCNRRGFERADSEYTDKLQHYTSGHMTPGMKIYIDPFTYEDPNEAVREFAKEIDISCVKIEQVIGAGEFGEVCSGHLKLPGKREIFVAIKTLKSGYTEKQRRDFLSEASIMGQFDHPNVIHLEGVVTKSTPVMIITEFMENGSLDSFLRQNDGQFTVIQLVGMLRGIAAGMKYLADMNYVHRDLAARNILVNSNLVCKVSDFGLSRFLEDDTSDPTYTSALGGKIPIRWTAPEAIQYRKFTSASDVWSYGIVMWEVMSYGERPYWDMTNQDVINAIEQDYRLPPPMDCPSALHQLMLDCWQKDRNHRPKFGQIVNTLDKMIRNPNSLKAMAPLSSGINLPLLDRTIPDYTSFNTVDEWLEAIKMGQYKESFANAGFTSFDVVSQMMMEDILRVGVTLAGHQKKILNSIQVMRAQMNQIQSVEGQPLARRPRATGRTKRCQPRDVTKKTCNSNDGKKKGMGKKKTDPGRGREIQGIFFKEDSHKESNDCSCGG

C[C@@H]1CN(c2cc(-c3n[nH]c4ccc(OC5(C)CC5)cc34)ncn2)C[C@H](C)O1  remaining binding (cell-free assay; competition with immobilised ligand; 0.1 µM): 90%
c1cnn2ncc(-c3ccnc(N4CCC45COC5)n3)c2c1  remaining binding (binding; 1 µM): 100%
COc1cnc(Nc2cccc(S(N)(=O)=O)c2)nc1N1CCN(c2ccccc2)C(=O)C1  remaining binding (binding; competition with immobilised ligand; 1 µM): 99%
COc1ncc2cc3ccccc3nc2c1C#N  remaining binding (cell-free assay; competition with immobilised ligand; 5 µM): 99%
Cn1cc(Cl)c2c(Oc3c(F)cc(Nc4cc(Cl)nc(N)n4)cc3F)ccnc21  remaining binding (cell-free assay; competition with immobilised ligand; 0.1 µM): 100%
CN(C)c1ncc(F)c(-c2cnn3ncccc23)n1  remaining binding (binding; 1 µM): 100%
O=C(NC[C@@H]1[C@H]2CN(C(=O)OCc3cc(C(F)(F)F)cc(C(F)(F)F)c3)C[C@@H]12)c1ccc2[nH]nnc2c1  remaining binding (cell-free assay; competition with immobilised ligand; 1 µM): 100%
O=C(c1ccc(Nc2ncc(Cl)c(-c3ccc(Cl)s3)n2)cc1)N1CCC(N2CCCC2)CC1  remaining binding (binding; competition with immobilised ligand; 1 µM): 88%
Nc1ncc2c(n1)-c1c([nH]c3ccc(C#CC4CC4)cc13)CCCC2  remaining binding (binding; competition with immobilised ligand; 1 µM): 90%
COc1ccc2c(c1)O[C@@H](c1ccc(OC)c(OC)c1)C[C@H]2NC(=O)C1(c2ccc3c(c2)OC(F)(F)O3)CC1  remaining binding (cell-free assay; competition with immobilised ligand; 1 µM): 100%
O=C(NCCCN1CCOCC1)c1ccc(Nc2nccc(-c3cc4ccccc4s3)n2)cc1  remaining binding (binding; competition with immobilised ligand; 1 µM): 98%
O=C(Nc1c[nH]nc1C(=O)NC1CCNCC1)c1cc(F)cc(F)c1  remaining binding (binding; competition with immobilised ligand; 1 µM): 100%
CN(CCCC(F)(F)F)c1nccc(-c2cnn3ncccc23)n1  remaining binding (binding; 1 µM): 84%
CCN1CCN(Cc2ccc(C(=O)Nc3ccc(C)c(Oc4ccc5c(c4)CC(=O)N5)c3)cc2C(F)(F)F)CC1  remaining binding (binding; competition with immobilised ligand; 1 µM): 100%
N[C@@H]1CCN(c2nccc(-c3cnn4ncccc34)n2)C1  remaining binding (binding; 1 µM): 100%
Cc1nccc(COC(=O)N2C[C@@H]3[C@@H](CNC(=O)c4ccc5[nH]nnc5c4)[C@@H]3C2)n1  remaining binding (cell-free assay; competition with immobilised ligand; 1 µM): 100%
C[C@@H]1CCN(c2nccc(-c3cnn4ncccc34)n2)C1  remaining binding (binding; 1 µM): 100%
CNC(=O)[C@@H]1CC[C@@H](n2c(-c3ccc4cnccc4c3)nc3ccc(C(=O)NCc4cccc(C(N)=O)c4)cc32)C1  remaining binding (binding; competition with immobilised ligand; 1 µM): 96%
